Assay results reported in ChEMBL document CHEMBL2029288, “Coumarin-trioxane hybrids: synthesis and evaluation as a new class of antimalarial scaffolds” (Bioorg Med Chem Lett, 2012).
Values after ≈ are worked out from the molar mass of the structure shown.

The compounds below were run on Plasmodium falciparum (assay: Antimalarial activity against chloroquine-sensitive Plasmodium falciparum 3D7 after 72 hrs by MSF assay). Conditions: 3D7, 72 h.
Format: functional, organism-based
Method in brief: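 Parasites in 1% cell suspension at 0.8–1% initial parasitaemia, exposed to compounds in duplicate wells for 72 h at 37 °C under 5% CO2 in air. SYBR Green-I then added for 1 h at 37 °C; fluorescence read at excitation 485 ± 20 nm, emission 530 ± 20 nm. Signal expressed as percent of untreated controls; IC50 by logit regression. Chloroquine standard.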

| Structure (SMILES) | IC50 [µg/mL] |
| --- | --- |
| C=C(c1ccc(C)cc1)C1COC(c2cc(C)c3oc(=O)c(C(=O)OC)cc3c2)OO1 (centres undefined) | 0.361 (≈ 0.853 µM) |
| C=C(c1ccc(Br)cc1)C1COC(c2cc(C(C)CC)c3oc(=O)c(C(=O)OCC)cc3c2)OO1 (centres undefined) | 0.11 (≈ 0.203 µM) |
| C=C(c1ccc(F)cc1)C1COC(c2cc(C(C)CC)c3oc(=O)c(C(=O)OCC)cc3c2)OO1 (centres undefined) | 0.117 (≈ 0.242 µM) |
| C=C(c1ccc(C)cc1)C1COC(c2cc(C(C)CC)c3oc(=O)c(C(=O)OC)cc3c2)OO1 (centres undefined) | 0.132 (≈ 0.284 µM) |
| C=C(c1ccc(Br)cc1)C1COC(c2cc(C)c3oc(=O)c(C(=O)OCC)cc3c2)OO1 (centres undefined) | 0.246 (≈ 0.49 µM) |
| C=C(c1ccc(C)cc1)C1COC(c2cc(C(C)CC)c3oc(=O)c(C(=O)OCC)cc3c2)OO1 (centres undefined) | 0.0393 (≈ 0.0821 µM) |
| C=C(c1ccc(Br)cc1)C1COC(c2cc(C)c3oc(=O)c(C(=O)OC)cc3c2)OO1 (centres undefined) | 0.306 (≈ 0.628 µM) |
| C=C(c1ccc(F)cc1)C1COC(c2cc(C)c3oc(=O)c(C(=O)OCC)cc3c2)OO1 (centres undefined) | > 0.5 |
| C=C(c1ccc(C)cc1)C1COC(c2cc(C)c3oc(=O)c(C(=O)OCC)cc3c2)OO1 (centres undefined) | 0.262 (≈ 0.601 µM) |
| C=C(c1ccc(Br)cc1)C1COC(c2cc(C(C)CC)c3oc(=O)c(C(=O)OC)cc3c2)OO1 (centres undefined) | 0.076 (≈ 0.144 µM) |
| C=C(c1ccc(F)cc1)C1COC(c2cc(C(C)CC)c3oc(=O)c(C(=O)OC)cc3c2)OO1 (centres undefined) | 0.203 (≈ 0.433 µM) |
| CO[C@H]1O[C@@H]2O[C@@]3(C)CC[C@H]4[C@H](C)CC[C@@H]([C@H]1C)[C@@]24OO3 [ARTEMETHER] | 0.0004 (≈ 0.00134 µM) |
| C=C(c1ccc(F)cc1)C1COC(c2cc(C)c3oc(=O)c(C(=O)OC)cc3c2)OO1 (centres undefined) | > 0.5 |

The compounds below were run on Plasmodium yoelii nigeriensis (assay: Antimalarial activity against multi drug-resistant Plasmodium yoelii nigeriensis infected in Swiss mouse assessed as suppression in parasitemia at 96 mg/kg, po on day 4). Conditions: not given.
Format: functional
Method in brief: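 Peters's 4-day suppressive test in Swiss mice infected with P. yoelii nigeriensis. Compound given orally at 96 mg/kg/day for 4 days; parasitaemia suppression scored on day 4.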

| Structure (SMILES) | Activity [%] |
| --- | --- |
| C=C(c1ccc(C)cc1)C1COC(c2cc(C)c3oc(=O)c(C(=O)OCC)cc3c2)OO1 (centres undefined) | 41.14 |
